Experimental data as given in ChEMBL document CHEMBL1138854, “Synthesis and antitumor activity of guanylhydrazones from 6-(2,4-dichloro-5-nitrophenyl)imidazo[2,1-b]thiazoles and 6-pyridylimidazo[2,1-b]thiazoles(1)” (2006).
Where “and” joins values, the source holds several entries; their conditions need not be identical. Identical values can stand only once. Calls of active or inactive are those of the source. The calls are words filed in the database; no cut-off is given here.

Legend:
[1] = Antitumor activity against CNS cell lines of the NCI60 panel; type: functional; details: Homo sapiens; for TGI: read-out: pTGI (converted)
Method in brief: (§1)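 Run by NCI in the 60-cell-line panel (details in Supporting Information). Highest concentration 10^-4 M unless noted (one case 10-2.6 M). Values expressed as -log molar concentration giving 50% growth inhibition (pGI50), total cytostasis (pTGI) or 50% cell kill (pLC50); only values >4.00 reported; mean graph midpoint is the calculated panel mean.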

[2] = Antitumor activity against breast cell lines of the NCI60 panel; type: functional; details: Homo sapiens; for TGI: read-out: pTGI (converted); method in brief: as §1
NSCLC = experiment: Antitumor activity against NSCLC cell lines of the NCI60 panel; type: functional; details: Homo sapiens; for TGI: read-out: pTGI (converted); method in brief: as §1
[3] = Antitumor activity against colon cell lines of the NCI60 panel; type: functional; details: Homo sapiens; for TGI: read-out: pTGI (converted); method in brief: as §1
[4] = Antitumor activity against renal cell lines of the NCI60 panel; type: functional, Homo sapiens; details: for TGI: read-out: pTGI (converted); method in brief: as §1
[5] = Antitumor activity against prostate cell lines of the NCI60 panel; type: functional; details: Homo sapiens; for TGI: read-out: pTGI (converted); method in brief: as §1
[6] = Antitumor activity against ovarian cell lines of the NCI60 panel; type: functional; details: Homo sapiens; for TGI: read-out: pTGI (converted); method in brief: as §1
[7] = Antitumor activity against melanoma cell lines of the NCI60 panel; type: functional; details: Homo sapiens; for TGI: read-out: pTGI (converted); method in brief: as §1
[8] = Antitumor activity against leukemia cell lines of the NCI60 panel; type: functional; details: Homo sapiens; for TGI: read-out: pTGI (converted); method in brief: as §1
[9] = target: T1, S-adenosylmethionine decarboxylase proenzyme (Homo sapiens) (UniProt P17707); experiment: Inhibition of SAMDC in HL60 cells by release of radioactive CO2 from [14C-carboxyl]S-adenosylmethionine; details: HL-60
T1 sequence (whole entry): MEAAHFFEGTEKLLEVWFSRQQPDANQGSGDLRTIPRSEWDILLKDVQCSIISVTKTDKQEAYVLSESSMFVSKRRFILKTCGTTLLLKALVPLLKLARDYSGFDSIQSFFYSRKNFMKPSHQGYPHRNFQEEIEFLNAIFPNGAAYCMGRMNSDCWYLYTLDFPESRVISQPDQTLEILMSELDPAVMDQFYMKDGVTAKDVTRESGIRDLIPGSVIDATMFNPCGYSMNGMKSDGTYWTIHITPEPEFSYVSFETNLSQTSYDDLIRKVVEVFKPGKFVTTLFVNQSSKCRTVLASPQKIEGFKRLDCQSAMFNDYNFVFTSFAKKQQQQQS

HL-60 = experiment: Mitochondrial potential in HL60 cells assessed as decrease in ATP level at 0.5 uM; type: functional, cell-based; details: Homo sapiens

| Structure (SMILES) | GI50 [1] | TGI [1] | GI50 [2] | TGI [2] | GI50 (NSCLC) | TGI (NSCLC) | GI50 [3] | TGI [3] | GI50 ([4]; Homo sapiens, renal) | TGI ([4]; Homo sapiens, renal) | GI50 [5] | TGI [5] | GI50 [6] | TGI [6] | GI50 [7] | TGI [7] | GI50 [8] | TGI [8] | further results |
| --- | --- | --- | --- | --- | --- | --- | --- | --- | --- | --- | --- | --- | --- | --- | --- | --- | --- | --- | --- |
| N=C(N)N/N=C/c1c(-c2cc([N+](=O)[O-])c(Cl)cc2Cl)nc2n1CCS2 | 0.302 µM | 9.55 µM | 0.617 µM | 10.5 µM | 1.15 µM | 2.57 µM | 0.447 µM | 2.19 µM | 1.17 µM | 2.88 µM | 0.813 µM | 3.09 µM | 1.32 µM | 2.82 µM | 0.759 µM | 2.51 µM | 0.339 µM | 3.16 µM | – |
| N=C(N)N/N=C/c1c(-c2ccc(Cl)c([N+](=O)[O-])c2)nc2n1CCS2 | 6.92 µM | 25.7 µM | 11.5 µM | 27.5 µM | 10.5 µM | 38.9 µM | 6.61 µM | 17.4 µM | 10 µM | – | 6.61 µM | 20.9 µM | 9.77 µM | 30.9 µM | 8.32 µM | 24 µM | 3.09 µM | 13.2 µM | – |
| Cc1csc2nc(-c3cc([N+](=O)[O-])c(Cl)cc3Cl)c(/C=N/N=C(N)N)n12 | 17.8 µM | 34.7 µM | 15.5 µM | 32.4 µM | 17 µM | 35.5 µM | 15.1 µM | 33.1 µM | 17 µM | 33.1 µM | 16.6 µM | 35.5 µM | 17 µM | 37.2 µM | 16.2 µM | 31.6 µM | 2.51 µM | 25.7 µM | – |
| CC(/C=N/NC(=N)N)=N\NC(=N)N [MITOGUAZONE] | 20 µM | 251 µM | 15.8 µM | 316 µM | 25.1 µM | 316 µM | 12.6 µM | 501 µM | 20 µM | – | 100 µM | 1580 µM | 15.8 µM | 316 µM | 39.8 µM | 316 µM | 7.94 µM | 631 µM | LC50 [4]: 501 µM and 2000 µM |
| CCCc1cn2c(/C=N/NC(=N)N)c(-c3cc([N+](=O)[O-])c(Cl)cc3Cl)nc2s1 | 1.66 µM | 3.09 µM | 1.74 µM | 3.47 µM | 1.74 µM | 3.24 µM | 1.48 µM | 2.75 µM | 1.66 µM | 3.09 µM | 1.74 µM | 3.39 µM | 1.62 µM | 3.02 µM | 1.66 µM | 3.09 µM | 0.724 µM | 1.95 µM | Activity [9]: inactive; Activity (HL-60): inactive |
| Cc1sc2nc(-c3cc([N+](=O)[O-])c(Cl)cc3Cl)c(/C=N/NC(=N)N)n2c1C | 11.2 µM | 67.6 µM | 7.24 µM | 35.5 µM | 11 µM | 47.9 µM | 4.27 µM | 29.5 µM | 8.71 µM | – | 9.12 µM | 38 µM | 5.25 µM | 24 µM | 5.01 µM | 16.2 µM | 2.09 µM | 22.4 µM | – |
| N=C(N)N/N=C/c1c(-c2ccncc2)nc2sc(Cl)cn12 | 7.76 µM | 20 µM | 13.2 µM | 40.7 µM | 6.76 µM | 17 µM | 8.13 µM | 27.5 µM | 6.61 µM | – | 17.4 µM | 33.1 µM | 10.2 µM | 20.9 µM | 5.89 µM | 13.8 µM | 3.8 µM | 11.7 µM | Activity [9]: inactive; Activity (HL-60): inactive |
| N=C(N)N/N=C/c1c(-c2cccnc2)nc2sc(Cl)cn12 | 15.1 µM | 31.6 µM | 16.6 µM | 46.8 µM | 20 µM | 41.7 µM | 8.51 µM | 21.9 µM | 18.2 µM | 35.5 µM | 15.1 µM | 28.2 µM | 15.5 µM | 36.3 µM | 18.2 µM | 36.3 µM | 13.8 µM | 42.7 µM | – |
| Cc1sc2nc(-c3ccncc3)c(/C=N/NC(=N)N)n2c1C | 38.9 µM | 93.3 µM | 43.7 µM | 91.2 µM | 38.9 µM | 97.7 µM | 35.5 µM | 79.4 µM | 39.8 µM | 89.1 µM | 55 µM | – | 53.7 µM | 97.7 µM | 38 µM | 83.2 µM | 30.2 µM | 95.5 µM | – |
| Cc1cn2c(/C=N/NC(=N)N)c(-c3ccccn3)nc2s1 | 8.13 µM | 26.9 µM | 8.91 µM | 37.2 µM | 10.2 µM | 32.4 µM | 8.13 µM | 29.5 µM | 7.94 µM | – | 7.94 µM | 39.8 µM | 17.4 µM | 63.1 µM | 9.77 µM | 28.8 µM | 3.63 µM | – | – |
| Cc1cn2c(/C=N/NC(=N)N)c(-c3cc([N+](=O)[O-])c(Cl)cc3Cl)nc2s1 | 2.14 µM | – | 4.17 µM | – | 2.51 µM | 19.5 µM | 0.661 µM | 49 µM | 2.09 µM | 11.7 µM | – | 2.34 µM | 2.09 µM | 19.5 µM | 2.29 µM | – | 1.62 µM | – | LC50 ([4]; Homo sapiens, renal, read-out: Log LC50 (converted)): 60.3 µM |
| Cc1cn2c(/C=N/NC(=N)N)c(-c3cccnc3)nc2s1 | 12 µM | 28.2 µM | 7.08 µM | 22.4 µM | 13.8 µM | 36.3 µM | 5.62 µM | 20.9 µM | 9.55 µM | – | 6.92 µM | 24.5 µM | 15.8 µM | 36.3 µM | 10.2 µM | 25.7 µM | 4.79 µM | 51.3 µM | – |
